For five molecules, IC50 results are on record in ChEMBL document CHEMBL1131067, “Tolerance in the replacement of the benzhydrylic O atom in 4-[2-(diphenylmethoxy)ethyl]-1-benzylpiperidine derivatives by an N atom: development of new-generation potent and selective N-analogue molecules for the dopamine transporter” (J Med Chem, 1998).

Experiment [1] addresses T1, Sodium-dependent dopamine transporter (Homo sapiens, UniProt Q01959). Put plainly: Affinity was evaluated using [3H]WIN-35428 (radioligand) on Cloned human Dopamine transporter expressed in HEK cells. Type of experiment: cell-based, HEK293.
The target of experiment [2] is Sodium-dependent serotonin transporter (Homo sapiens, UniProt P31645). Put plainly: Affinity was evaluated using [3H]citalopram (radioligand) on human serotonin transporter expressed in HEK cells. It is filed as cell-based, HEK293.
Chain of Sodium-dependent serotonin transporter (Homo sapiens, UniProt P31645) (P31645 whole entry): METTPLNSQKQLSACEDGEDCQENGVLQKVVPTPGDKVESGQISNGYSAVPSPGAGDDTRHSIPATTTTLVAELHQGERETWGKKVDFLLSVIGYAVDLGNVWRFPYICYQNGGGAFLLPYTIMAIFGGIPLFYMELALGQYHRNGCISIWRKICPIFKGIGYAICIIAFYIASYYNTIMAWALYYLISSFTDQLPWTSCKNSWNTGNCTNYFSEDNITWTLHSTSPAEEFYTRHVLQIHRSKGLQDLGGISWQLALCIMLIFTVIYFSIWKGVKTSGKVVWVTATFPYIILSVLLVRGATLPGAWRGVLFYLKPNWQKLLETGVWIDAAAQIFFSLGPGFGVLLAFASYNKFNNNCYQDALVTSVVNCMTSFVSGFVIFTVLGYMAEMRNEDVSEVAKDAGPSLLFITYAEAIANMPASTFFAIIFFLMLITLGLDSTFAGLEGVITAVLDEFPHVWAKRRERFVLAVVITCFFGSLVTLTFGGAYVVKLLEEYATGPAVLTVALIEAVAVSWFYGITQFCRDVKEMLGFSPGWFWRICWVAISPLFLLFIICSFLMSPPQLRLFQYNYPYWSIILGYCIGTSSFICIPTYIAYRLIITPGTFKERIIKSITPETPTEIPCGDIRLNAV
Experiment [3] has as its target Sodium-dependent dopamine transporter (Rattus norvegicus, UniProt P23977). Put plainly: IC50 value was evaluated using [3H]WIN-35428 (radioligand) on Dopamine transporter in rat striatum. Type of experiment: tissue-based.
Experiment [4] deals with T1, Sodium-dependent dopamine transporter. Put plainly: Affinity was evaluated using [3H]DA (radioligand) on Cloned human Dopamine transporter expressed in HEK cells. Type of experiment: cell-based, HEK293. The gist of the method:
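HEK-293 cells stably expressing cloned hDAT, suspended intact; preincubated with inhibitor 15 min at room temperature in pH 7.4 Na phosphate/NaCl/KCl/MgSO4/glucose/CaCl2 buffer with 0.1 mM tropolone, then [3H]dopamine added for 8 min more; ended with ice-cold buffer. Compounds from DMSO stocks, 0.5% final DMSO, at least five concentrations.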

Experiment [5] concerns the target Sodium-dependent serotonin transporter (Rattus norvegicus, UniProt P31652). Put plainly: IC50 value was evaluated using [3H]citalopram (radioligand) on serotonin transporter in rat striatum. It is filed as tissue-based.

T1 sequence (Q01959 whole entry): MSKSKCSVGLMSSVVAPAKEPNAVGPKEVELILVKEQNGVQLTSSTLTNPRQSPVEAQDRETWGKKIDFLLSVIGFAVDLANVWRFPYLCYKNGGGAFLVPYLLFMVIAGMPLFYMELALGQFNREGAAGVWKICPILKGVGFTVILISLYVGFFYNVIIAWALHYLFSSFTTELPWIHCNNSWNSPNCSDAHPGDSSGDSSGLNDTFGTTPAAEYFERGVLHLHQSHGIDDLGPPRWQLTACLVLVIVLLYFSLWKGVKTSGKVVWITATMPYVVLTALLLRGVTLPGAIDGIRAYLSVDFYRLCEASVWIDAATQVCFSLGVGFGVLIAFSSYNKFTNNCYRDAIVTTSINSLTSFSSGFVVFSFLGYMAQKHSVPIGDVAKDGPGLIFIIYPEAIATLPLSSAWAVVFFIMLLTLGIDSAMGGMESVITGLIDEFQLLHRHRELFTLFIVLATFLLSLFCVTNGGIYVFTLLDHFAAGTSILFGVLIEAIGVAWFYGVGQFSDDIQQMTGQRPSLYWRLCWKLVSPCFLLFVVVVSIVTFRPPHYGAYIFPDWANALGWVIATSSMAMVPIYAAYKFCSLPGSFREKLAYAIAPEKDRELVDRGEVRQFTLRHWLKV
Chain of Sodium-dependent dopamine transporter (Rattus norvegicus, UniProt P23977) (P23977 whole entry): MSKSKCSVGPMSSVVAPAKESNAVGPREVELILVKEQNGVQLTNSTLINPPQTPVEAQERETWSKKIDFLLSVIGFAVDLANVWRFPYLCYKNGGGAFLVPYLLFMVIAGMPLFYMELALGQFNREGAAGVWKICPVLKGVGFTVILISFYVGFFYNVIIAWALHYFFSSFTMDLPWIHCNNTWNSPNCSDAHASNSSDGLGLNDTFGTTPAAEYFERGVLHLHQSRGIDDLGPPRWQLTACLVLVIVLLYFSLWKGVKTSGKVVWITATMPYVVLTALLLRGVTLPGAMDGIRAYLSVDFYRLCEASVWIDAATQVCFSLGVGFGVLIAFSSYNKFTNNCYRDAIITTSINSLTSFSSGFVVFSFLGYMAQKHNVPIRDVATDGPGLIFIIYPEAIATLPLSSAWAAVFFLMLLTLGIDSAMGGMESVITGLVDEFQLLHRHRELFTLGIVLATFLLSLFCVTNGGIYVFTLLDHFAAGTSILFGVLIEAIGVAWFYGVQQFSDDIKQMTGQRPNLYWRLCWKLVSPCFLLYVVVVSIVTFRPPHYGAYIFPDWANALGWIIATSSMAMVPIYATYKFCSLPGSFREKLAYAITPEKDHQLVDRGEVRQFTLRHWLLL
Chain of Sodium-dependent serotonin transporter (Rattus norvegicus, UniProt P31652) (P31652 whole entry): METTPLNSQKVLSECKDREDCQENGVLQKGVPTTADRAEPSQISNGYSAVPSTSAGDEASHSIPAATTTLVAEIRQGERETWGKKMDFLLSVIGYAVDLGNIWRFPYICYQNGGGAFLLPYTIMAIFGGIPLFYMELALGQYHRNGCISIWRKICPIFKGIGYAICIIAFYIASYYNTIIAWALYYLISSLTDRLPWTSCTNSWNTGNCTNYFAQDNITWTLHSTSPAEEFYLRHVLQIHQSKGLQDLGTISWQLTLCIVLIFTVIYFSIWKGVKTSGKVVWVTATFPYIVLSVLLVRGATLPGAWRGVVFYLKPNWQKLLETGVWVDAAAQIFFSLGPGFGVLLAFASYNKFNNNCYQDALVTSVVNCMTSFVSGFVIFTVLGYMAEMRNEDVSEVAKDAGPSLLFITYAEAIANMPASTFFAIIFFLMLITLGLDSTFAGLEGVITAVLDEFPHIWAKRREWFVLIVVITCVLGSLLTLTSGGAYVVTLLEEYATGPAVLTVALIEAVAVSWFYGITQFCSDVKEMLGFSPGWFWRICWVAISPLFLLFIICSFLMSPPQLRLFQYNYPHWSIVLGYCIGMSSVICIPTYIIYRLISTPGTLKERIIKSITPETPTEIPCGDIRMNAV

`O=C(CC1CCN(Cc2ccc(F)cc2)CC1)NC(c1ccccc1)c1ccccc1`: the figures for the IC50 in experiment [1] and in experiment [2] were 3210 nM and 49200 nM, respectively.

As for `Fc1ccc(CN2CCC(CCNC(c3ccccc3)c3ccccc3)CC2)cc1`, the 50% inhibitory concentration (IC50) in experiment [3] came out at 9.4 nM; in experiment [1], 30 nM; in experiment [4] it was 32 nM; in experiment [2], 5850 nM; in experiment [5], 585 nM.

For the molecule `Fc1ccc(CN2CCC(CCOC(c3ccccc3)c3ccccc3)CC2)cc1`, the IC50 in experiment [1] was found to be 37.6 nM.

With `Fc1ccc(C(OCCC2CCN(Cc3ccccc3)CC2)c2ccc(F)cc2)cc1`, the IC50 in experiment [1] turned out to be 35 nM.

Consider `Fc1ccc(C(NCCC2CCN(Cc3ccccc3)CC2)c2ccc(F)cc2)cc1`, for which the IC50 in experiment [1] stood at 33 nM; in experiment [4], 58 nM; in experiment [2], 10700 nM.
